In ChEMBL document CHEMBL4706649, “Design, synthesis and biological evaluation of new benzoxazolone/benzothiazolone derivatives as multi-target agents against Alzheimer's disease” (Eur J Med Chem, 2021):
pIC50: −log10 of the molar value. Calls of active or inactive are those of the source. No cut-off for these calls is given here.

How the values were obtained:
[1] = target: Amyloid-beta precursor protein (Homo sapiens) (UniProt P05067); assay: Inhibition of amyloid beta (1 to 42) (unknown origin) self-induced aggregation at 50 uM by Thioflavin T based fluorometric assay relative to control
Sequence of Amyloid-beta precursor protein (Homo sapiens) (P05067 whole entry): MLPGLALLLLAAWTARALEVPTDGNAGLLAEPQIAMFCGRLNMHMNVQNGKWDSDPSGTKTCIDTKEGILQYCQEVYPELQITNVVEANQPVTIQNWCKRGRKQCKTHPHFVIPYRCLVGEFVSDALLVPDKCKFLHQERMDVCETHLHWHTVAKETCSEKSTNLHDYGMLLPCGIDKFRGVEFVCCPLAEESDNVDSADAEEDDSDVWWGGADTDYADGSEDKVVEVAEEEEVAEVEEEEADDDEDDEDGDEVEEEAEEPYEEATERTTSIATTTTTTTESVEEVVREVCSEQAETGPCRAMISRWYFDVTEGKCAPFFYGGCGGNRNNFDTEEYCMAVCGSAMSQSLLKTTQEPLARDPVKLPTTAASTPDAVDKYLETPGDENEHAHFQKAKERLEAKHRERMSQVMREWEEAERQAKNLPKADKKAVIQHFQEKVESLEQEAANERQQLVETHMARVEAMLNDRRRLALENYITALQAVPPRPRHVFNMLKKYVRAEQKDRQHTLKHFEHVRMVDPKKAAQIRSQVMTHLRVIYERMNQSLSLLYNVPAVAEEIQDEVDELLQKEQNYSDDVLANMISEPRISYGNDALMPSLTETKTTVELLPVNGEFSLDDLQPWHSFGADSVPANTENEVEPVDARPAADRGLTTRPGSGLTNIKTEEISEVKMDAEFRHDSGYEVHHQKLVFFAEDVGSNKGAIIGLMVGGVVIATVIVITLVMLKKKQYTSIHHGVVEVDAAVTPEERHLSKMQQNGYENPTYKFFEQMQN
Outline: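 Thioflavin T fluorometric assay of Aβ1-42 self-aggregation, with inhibitor and Aβ42 both at 50 (equimolar). Samples dissolved in DMSO. Result given as % inhibition, mean of two independent experiments each run in triplicate.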

[2] = target: Acetylcholinesterase (Electrophorus electricus) (UniProt O42275); assay: Inhibition of electric eel AChE at 100 uM using acetylthiocholine iodide as substrate preincubated for 10 mins followed by substrate addition and measured for 10 mins by Ellman's method relative to control; conditions: time 20.0 min
Sequence of Acetylcholinesterase (Electrophorus electricus) (O42275 24-633 limits assumed): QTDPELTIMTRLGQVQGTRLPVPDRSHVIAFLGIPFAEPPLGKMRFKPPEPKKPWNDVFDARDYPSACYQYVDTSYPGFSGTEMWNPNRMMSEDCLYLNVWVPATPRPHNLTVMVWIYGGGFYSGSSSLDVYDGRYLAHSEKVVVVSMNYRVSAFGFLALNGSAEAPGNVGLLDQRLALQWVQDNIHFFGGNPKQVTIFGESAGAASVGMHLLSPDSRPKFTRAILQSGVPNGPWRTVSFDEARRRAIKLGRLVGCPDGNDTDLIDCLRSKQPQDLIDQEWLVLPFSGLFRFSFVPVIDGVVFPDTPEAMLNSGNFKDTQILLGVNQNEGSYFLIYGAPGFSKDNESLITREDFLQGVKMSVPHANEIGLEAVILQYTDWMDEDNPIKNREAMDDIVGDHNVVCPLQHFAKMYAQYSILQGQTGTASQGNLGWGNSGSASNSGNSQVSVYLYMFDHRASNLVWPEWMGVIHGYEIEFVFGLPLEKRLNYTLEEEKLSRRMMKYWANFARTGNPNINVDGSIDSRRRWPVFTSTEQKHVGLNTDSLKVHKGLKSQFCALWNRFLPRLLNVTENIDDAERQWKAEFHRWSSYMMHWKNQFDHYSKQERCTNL
Outline: (§1)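 Ellman single-concentration screen in 50 mM Tris-HCl pH 8.0 with DTNB (6.8 mM stock) and 1% DMSO. Enzyme solution 0.4 U/mL AChE or 0.8 U/mL BChE. Compound and enzyme preincubated 10 min at 25 °C, then ATI (10 mM stock) or BTI (30 mM stock) added. A412 followed for 10 min, blank-subtracted, % inhibition versus no-compound control. Triplicate.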

Acetylcholinesterase = Acetylcholinesterase (Electrophorus electricus, UniProt O42275); assay: Inhibition of electric eel AChE using acetylthiocholine iodide as substrate preincubated for 10 mins followed by substrate addition and measured for 10 mins by Ellman's method
Sequence of Acetylcholinesterase (O42275 whole entry): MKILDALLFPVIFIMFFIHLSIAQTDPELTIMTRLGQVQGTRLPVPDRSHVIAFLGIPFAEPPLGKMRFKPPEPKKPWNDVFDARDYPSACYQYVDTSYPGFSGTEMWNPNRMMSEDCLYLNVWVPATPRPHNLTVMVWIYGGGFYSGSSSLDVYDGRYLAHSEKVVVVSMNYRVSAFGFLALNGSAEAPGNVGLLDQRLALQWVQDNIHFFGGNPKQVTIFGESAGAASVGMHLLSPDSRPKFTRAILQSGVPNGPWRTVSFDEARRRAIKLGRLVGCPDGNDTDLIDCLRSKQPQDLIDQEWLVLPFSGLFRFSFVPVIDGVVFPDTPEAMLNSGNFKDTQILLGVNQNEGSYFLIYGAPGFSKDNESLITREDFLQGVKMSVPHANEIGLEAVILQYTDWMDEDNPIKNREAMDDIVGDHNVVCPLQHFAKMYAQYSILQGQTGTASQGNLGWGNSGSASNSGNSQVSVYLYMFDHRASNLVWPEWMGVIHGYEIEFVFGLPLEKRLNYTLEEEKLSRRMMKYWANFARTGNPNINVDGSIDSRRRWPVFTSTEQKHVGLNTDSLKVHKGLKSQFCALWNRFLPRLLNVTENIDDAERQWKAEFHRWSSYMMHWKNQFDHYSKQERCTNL

[3] = target: Cholinesterase (Equus caballus) (UniProt P81908); assay: Inhibition of equine serum BChE at 100 uM using butyrylthiocholine iodide as substrate preincubated for 10 mins followed by substrate addition and measured for 10 mins by Ellman's method relative to control; conditions: time 20.0 min; outline: as §1
Sequence of Cholinesterase (Equus caballus) (P81908 whole entry): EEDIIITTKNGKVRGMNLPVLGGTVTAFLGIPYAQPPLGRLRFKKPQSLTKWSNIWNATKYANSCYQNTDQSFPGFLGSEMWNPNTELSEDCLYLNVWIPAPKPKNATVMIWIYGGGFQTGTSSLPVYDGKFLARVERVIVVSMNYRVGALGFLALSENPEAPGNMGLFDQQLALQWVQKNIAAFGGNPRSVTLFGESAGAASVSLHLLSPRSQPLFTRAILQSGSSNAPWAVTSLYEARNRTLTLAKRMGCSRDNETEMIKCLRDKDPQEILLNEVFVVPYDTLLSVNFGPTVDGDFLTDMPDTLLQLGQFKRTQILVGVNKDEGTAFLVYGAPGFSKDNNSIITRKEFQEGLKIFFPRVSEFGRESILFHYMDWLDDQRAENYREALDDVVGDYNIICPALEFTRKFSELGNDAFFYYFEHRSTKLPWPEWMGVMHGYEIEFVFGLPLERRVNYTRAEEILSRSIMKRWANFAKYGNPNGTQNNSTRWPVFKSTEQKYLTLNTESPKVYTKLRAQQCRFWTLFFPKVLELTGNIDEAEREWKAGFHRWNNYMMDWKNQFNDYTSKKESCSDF

[4] = Antioxidant activity assessed as trolox equivalent of AAPH radical scavenging activity at 10 uM measured every min for 90 mins by ORAC-FL assay; type: functional
Outline: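 ORAC-FL in 75 mM phosphate buffer pH 7.4. Sample and fluorescein (150 nM final) preincubated 15 min at 37 °C, then AAPH (12 mM final) added. Fluorescence (ex 485/em 535 nm) read each minute for 90 min. Net AUC after blank subtraction, converted to Trolox equivalents from a Trolox curve (0.5–8, final; Trolox = 1). Duplicate wells, three independent assays.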

THP-1 [5] = assay: Antiinflammatory activity in LPS-induced human THP-1 cells assessed as reduction in IL1beta release at 10 uM peincubated for 1 hr followed by LPS stimulation and measured after 24 hrs by EIA; type: functional, cell-based; conditions: time 25.0 hrs
Outline: (§2)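 THP-1 cells grown in RPMI 1640 with 10% FCS, penicillin and streptomycin at 37 °C, 5% CO2, then plated overnight at 4×10⁴ cells/well. Test compound added 1 h before 100 ng/ml E. coli O111:B4 LPS; 24 h incubation. Untreated and LPS-only controls. […]; cytokine read by EIA at 450 nm against a standard curve. At least triplicate.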

THP-1 [6] = assay: Antiinflammatory activity in LPS-induced human THP-1 cells assessed as reduction in IL6 release at 10 uM peincubated for 1 hr followed by LPS stimulation and measured after 24 hrs by EIA; type: functional, cell-based; conditions: time 25.0 hrs; outline: as §2
THP-1 [7] = assay: Antiinflammatory activity in LPS-induced human THP-1 cells assessed as reduction in TNFalpha release at 10 uM peincubated for 1 hr followed by LPS stimulation and measured after 24 hrs by EIA; type: functional, cell-based; conditions: time 25.0 hrs; outline: as §2
THP-1 [8] = assay: Antiinflammatory activity in LPS-induced human THP-1 cells assessed as reduction in nitric oxide release at 10 uM peincubated for 1 hr followed by LPS stimulation and measured after 24 hrs by ELISA; type: functional, cell-based; conditions: time 25.0 hrs
Outline: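 THP-1 cells plated overnight at 4×10⁴ cells/well, given test compound 1 h before 100 ng/ml LPS (E. coli O111:B4), then incubated 24 h. Cell-free supernatants stored at −20 °C, then NO measured by ELISA kit (sensitivity 1,12 […]) from a standard curve. Untreated cells as negative control, LPS-only as positive control. At least triplicate.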

Cholinesterase = Cholinesterase (Equus caballus, UniProt P81908); assay: Inhibition of equine serum BChE using butyrylthiocholine iodide as substrate preincubated for 10 mins followed by substrate addition and measured for 10 mins by Ellman's method
Sequence of Cholinesterase (P81908 whole entry): as above
Outline: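 BChE (0.8 U/mL solution) preincubated with inhibitor 10 min at 25 °C in Tris-HCl pH 8.0 with DTNB and 1% DMSO, then BTI (30 mM stock) added. A412 read over 10 min, blank-corrected. IC50 from log[inhibitor] versus % inhibition. Triplicate, mean ± SD.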

| SMILES | inhibition [1] | inhibition [2] | pIC50 (Acetylcholinesterase) | inhibition [3] | Activity [4] | Activity (THP-1 [5]) | Activity (THP-1 [6]) | Activity (THP-1 [7]) | Activity (THP-1 [8]) | pIC50 (Cholinesterase) |
| --- | --- | --- | --- | --- | --- | --- | --- | --- | --- | --- |
| O=S1(=O)OC(c2ccc(O)cc2)(c2ccc(O)cc2)c2ccccc21 | 32.2% |  |  |  |  |  |  |  |  |  |
| Cn1c(=O)oc2cc(NC(=O)CCCN3CCN(Cc4ccccc4)CC3)ccc21 |  | 94% | 5.22 | < 10% | 3.97 equiv | Active | Active | Active | Active |  |
| Cn1c(=O)oc2cc(NC(=O)CCN3CCN(Cc4ccc(C(F)(F)F)cc4)CC3)ccc21 |  | 35% |  | < 10% | 3.96 equiv |  |  |  |  |  |
| CN(CCC(=O)Nc1ccc2c(c1)oc(=O)n2C)Cc1ccccc1 |  | 58% | 4.28 | 42% | 4.3 equiv |  |  |  |  |  |
| Cn1c(=O)oc2cc(NC(=O)CCN3CCN(c4ccccc4)CC3)ccc21 |  | 32% |  | < 10% | 4.02 equiv |  |  |  |  |  |
| Cn1c(=O)sc2cc(C(=O)CCN3CCC(c4ccccc4)CC3)ccc21 |  | 81% | 5.36 | 79% | 3.1 equiv |  |  |  |  | 4.85 |
| Cn1c(=O)sc2cc(NC(=O)CCN3CCC(Cc4ccccc4)CC3)ccc21 |  | 62% | 4.50 | 60% | 4.01 equiv |  |  |  |  | 4.12 |
| COc1ccc(CN2CCN(CCC(=O)Nc3ccc4c(c3)oc(=O)n4C)CC2)cc1 |  | 38% |  | < 10% | 4.2 equiv |  |  |  |  |  |
| Cn1c(=O)sc2cc(NC(=O)CCCCN3CCN(Cc4ccccc4)CC3)ccc21 |  | 87% | 4.86 | < 10% | 2.67 equiv |  |  |  |  |  |
| Cn1c(=O)sc2cc(NC(=O)CCN3CCN(Cc4ccccc4)CC3)ccc21 |  | 92% | 5.63 | < 10% | 4.08 equiv | Active | Active | Active | Active |  |
| Cn1c(=O)oc2cc(NC(=O)CCN3CCC(c4ccccc4)CC3)ccc21 |  | 25% |  | < 10% | 4.09 equiv |  |  |  |  |  |
| Cn1c(=O)sc2cc(NC(=O)CCN3CCN(Cc4ccc(Cl)cc4)CC3)ccc21 |  | 37% |  | < 10% | 4.01 equiv |  |  |  |  |  |
| Cn1c(=O)sc2cc(NC(=O)CCN3CCN(c4ccc(Cl)cc4)CC3)ccc21 |  | 32% |  | < 10% | 4.43 equiv |  |  |  |  |  |
| Cn1c(=O)oc2cc(NC(=O)CCCCN3CCN(Cc4ccccc4)CC3)ccc21 |  | 82% | 4.51 | < 10% | 2.63 equiv |  |  |  |  |  |
| Cn1c(=O)sc2cc(NC(=O)CCCN3CCC(c4ccccc4)CC3)ccc21 |  | 32% |  | 90% | 2.93 equiv | Active | Active | Active | Active | 5.02 |
| Cn1c(=O)oc2cc(NC(=O)CCN3CCN(Cc4ccc(F)cc4)CC3)ccc21 |  | 66% | 4.79 | 21% | 3.92 equiv |  |  |  |  |  |
| Cn1c(=O)sc2cc(NC(=O)CCN3CCN(Cc4ccc(F)cc4)CC3)ccc21 |  | 74% | 5.15 | 52% | 4.1 equiv |  |  |  |  | 4.42 |
| COc1ccc(N2CCN(CCC(=O)Nc3ccc4c(c3)oc(=O)n4C)CC2)cc1 |  | 29% |  | < 10% | 4.28 equiv |  |  |  |  |  |
| Cn1c(=O)sc2cc(NC(=O)CCN3CCN(c4ccccc4)CC3)ccc21 |  | 34% |  | < 10% | 4.24 equiv |  |  |  |  |  |

| SMILES | inhibition [1] | inhibition [2] | pIC50 (Acetylcholinesterase) | inhibition [3] | Activity [4] | Activity (THP-1 [5]) | Activity (THP-1 [6]) | Activity (THP-1 [7]) | Activity (THP-1 [8]) | pIC50 (Cholinesterase) |
| --- | --- | --- | --- | --- | --- | --- | --- | --- | --- | --- |
| O=C(CCN1CCN(Cc2ccccc2)CC1)Nc1ccc2nc(-c3ccccc3)oc2c1 |  | < 10% |  | < 10% | 2.68 equiv |  |  |  |  |  |
| Cn1c(=O)oc2cc(NC(=O)CCN3CCN(c4ccc(C(F)(F)F)cc4)CC3)ccc21 |  | 35% |  | < 10% | 3.9 equiv |  |  |  |  |  |
| Cn1c(=O)oc2cc(NC(=O)CCN3CCN(c4ccc(F)cc4)CC3)ccc21 |  | 35% |  | < 10% | 3.85 equiv |  |  |  |  |  |
| Cn1c(=O)sc2cc(NC(=O)CCCN3CCN(Cc4ccccc4)CC3)ccc21 |  | 93% | 5.71 | < 10% | 3.91 equiv | Active | Active | Active | Active |  |
| COc1ccc(N2CCN(CCC(=O)Nc3ccc4c(c3)sc(=O)n4C)CC2)cc1 |  | 31% |  | < 10% | 4.55 equiv |  |  |  |  |  |
| Cn1c(=O)oc2cc(NC(=O)CCN3CCN(c4ccc(Cl)cc4)CC3)ccc21 |  | 30% |  | < 10% | 3.95 equiv |  |  |  |  |  |
| Cn1c(=O)sc2cc(NC(=O)CCN3CCN(Cc4ccc(C(F)(F)F)cc4)CC3)ccc21 |  | 35% |  | < 10% | 4.45 equiv |  |  |  |  |  |
| Cn1c(=O)sc2cc(NC(=O)CCN3CCN(c4ccc(F)cc4)CC3)ccc21 |  | 37% |  | < 10% | 4.03 equiv |  |  |  |  |  |
| Cn1c(=O)sc2cc(NC(=O)CCN3CCN(c4ccc(C(F)(F)F)cc4)CC3)ccc21 |  | 36% |  | < 10% | 4.1 equiv |  |  |  |  |  |
| Cn1c(=O)oc2cc(C(=O)CCN3CCN(Cc4ccccc4)CC3)ccc21 |  | 97% | 6.05 | < 10% | 3.03 equiv | Active | Active | Active | Active |  |
| CN(CCC(=O)Nc1ccc2c(c1)sc(=O)n2C)Cc1ccccc1 |  | 63% | 4.31 | 70% | 3.9 equiv |  |  |  |  | 4.38 |
| Cc1ccc(N2CCN(CCC(=O)Nc3ccc4c(c3)sc(=O)n4C)CC2)cc1 |  | 35% |  | < 10% | 4.31 equiv |  |  |  |  |  |
| COc1ccc(CN2CCN(CCC(=O)Nc3ccc4c(c3)sc(=O)n4C)CC2)cc1 |  | 39% |  | < 10% | 4.28 equiv |  |  |  |  |  |
| Cn1c(=O)sc2cc(NC(=O)CCN3CCC(c4ccccc4)CC3)ccc21 |  | 60% | 4.22 | 81% | 4.31 equiv |  |  |  |  | 4.95 |
| Cc1ccc(N2CCN(CCC(=O)Nc3ccc4c(c3)oc(=O)n4C)CC2)cc1 |  | 33% |  | < 10% | 4.03 equiv |  |  |  |  |  |
| Cn1c(=O)oc2cc(NC(=O)CCN3CCC(Cc4ccccc4)CC3)ccc21 |  | 64% | 4.61 | 47% | 3.87 equiv |  |  |  |  |  |
| O=C(CCN1CCN(Cc2ccccc2)CC1)Nc1ccc2nc(-c3ccccc3)sc2c1 |  | < 10% |  | < 10% | 2.64 equiv |  |  |  |  |  |
| Cn1c(=O)oc2cc(NC(=O)CCN3CCN(Cc4ccccc4)CC3)ccc21 |  | 81% | 5.16 | 30% | 3.78 equiv | Active | Active | Active | Active |  |
| Cn1c(=O)oc2cc(NC(=O)CCN3CCN(Cc4ccc(Cl)cc4)CC3)ccc21 |  | 40% |  | < 10% | 4.19 equiv |  |  |  |  |  |
